What was measured:
[1] = biological target: Tyrosine-protein kinase Lck (Homo sapiens, UniProt P06239); test: Inhibition of LCK (unknown origin) at 30 uM by microfluidic mobility shift assay relative to control
Outline: (§1)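 Single-point screen in a 24-enzyme kinase panel using a microfluidic assay. Each compound was tested at […] with ATP at roughly the Km for each enzyme. The pan-AGC inhibitor H-89 served as an internal control on every plate.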

[2] = biological target: Proto-oncogene tyrosine-protein kinase Src (Homo sapiens, UniProt P12931); test: Inhibition of SRC (unknown origin) at 30 uM by microfluidic mobility shift assay relative to control; outline: as §1
Proto-oncogene tyrosine-protein kinase Src, sequence (P12931 2-536 limits assumed): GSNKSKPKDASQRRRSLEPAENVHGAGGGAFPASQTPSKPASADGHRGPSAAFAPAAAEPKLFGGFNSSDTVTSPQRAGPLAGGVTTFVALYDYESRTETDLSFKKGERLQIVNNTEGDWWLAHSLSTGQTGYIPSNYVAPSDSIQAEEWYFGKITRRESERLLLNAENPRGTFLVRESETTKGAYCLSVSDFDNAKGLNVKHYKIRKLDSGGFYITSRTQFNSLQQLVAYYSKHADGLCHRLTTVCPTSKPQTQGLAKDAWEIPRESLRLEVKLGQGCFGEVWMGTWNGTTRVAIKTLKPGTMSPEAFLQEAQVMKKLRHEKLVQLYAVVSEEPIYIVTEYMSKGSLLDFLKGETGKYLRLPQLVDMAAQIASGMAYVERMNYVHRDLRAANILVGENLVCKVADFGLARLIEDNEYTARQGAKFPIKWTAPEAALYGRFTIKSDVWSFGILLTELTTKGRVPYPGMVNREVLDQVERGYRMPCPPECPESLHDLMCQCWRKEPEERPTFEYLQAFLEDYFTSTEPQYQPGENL

[3] = species on record: Homo sapiens; test: Inhibition of PKA (unknown origin) at 30 uM by microfluidic mobility shift assay relative to control; outline: as §1
[4] = biological target: Protein kinase C (PKC) (Homo sapiens) (UniProt O94806+P41743+P17252+P05129+Q05655+P05771+Q05513+Q02156+P24723+Q15139+Q04759); test: Inhibition of PKC (unknown origin) at 30 uM by microfluidic mobility shift assay relative to control; outline: as §1
[5] = biological target: Insulin receptor (Homo sapiens) (UniProt P06213); test: Inhibition of INSR (unknown origin) at 30 uM by microfluidic mobility shift assay relative to control; outline: as §1
Insulin receptor (Homo sapiens), sequence (P06213 28-758 limits assumed): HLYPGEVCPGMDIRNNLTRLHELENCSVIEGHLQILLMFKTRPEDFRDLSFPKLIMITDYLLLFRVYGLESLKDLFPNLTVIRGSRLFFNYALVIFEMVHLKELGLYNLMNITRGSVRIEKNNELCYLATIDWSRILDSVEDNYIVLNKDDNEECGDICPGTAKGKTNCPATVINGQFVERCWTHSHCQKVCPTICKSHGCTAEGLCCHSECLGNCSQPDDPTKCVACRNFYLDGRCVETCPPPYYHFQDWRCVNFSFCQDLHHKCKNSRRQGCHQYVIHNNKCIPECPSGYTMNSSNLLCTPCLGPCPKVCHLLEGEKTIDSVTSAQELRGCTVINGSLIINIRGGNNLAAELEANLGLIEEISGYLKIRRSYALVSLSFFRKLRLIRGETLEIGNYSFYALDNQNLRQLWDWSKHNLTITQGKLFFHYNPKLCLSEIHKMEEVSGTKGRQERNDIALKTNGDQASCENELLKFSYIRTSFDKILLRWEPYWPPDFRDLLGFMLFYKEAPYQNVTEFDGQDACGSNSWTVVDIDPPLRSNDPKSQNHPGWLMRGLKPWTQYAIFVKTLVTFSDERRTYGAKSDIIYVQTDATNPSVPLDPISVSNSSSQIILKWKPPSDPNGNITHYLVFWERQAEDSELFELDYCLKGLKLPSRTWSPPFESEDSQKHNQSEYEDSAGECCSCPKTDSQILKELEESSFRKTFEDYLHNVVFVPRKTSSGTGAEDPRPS
Insulin receptor (Homo sapiens), sequence (P06213 763-1382 limits assumed): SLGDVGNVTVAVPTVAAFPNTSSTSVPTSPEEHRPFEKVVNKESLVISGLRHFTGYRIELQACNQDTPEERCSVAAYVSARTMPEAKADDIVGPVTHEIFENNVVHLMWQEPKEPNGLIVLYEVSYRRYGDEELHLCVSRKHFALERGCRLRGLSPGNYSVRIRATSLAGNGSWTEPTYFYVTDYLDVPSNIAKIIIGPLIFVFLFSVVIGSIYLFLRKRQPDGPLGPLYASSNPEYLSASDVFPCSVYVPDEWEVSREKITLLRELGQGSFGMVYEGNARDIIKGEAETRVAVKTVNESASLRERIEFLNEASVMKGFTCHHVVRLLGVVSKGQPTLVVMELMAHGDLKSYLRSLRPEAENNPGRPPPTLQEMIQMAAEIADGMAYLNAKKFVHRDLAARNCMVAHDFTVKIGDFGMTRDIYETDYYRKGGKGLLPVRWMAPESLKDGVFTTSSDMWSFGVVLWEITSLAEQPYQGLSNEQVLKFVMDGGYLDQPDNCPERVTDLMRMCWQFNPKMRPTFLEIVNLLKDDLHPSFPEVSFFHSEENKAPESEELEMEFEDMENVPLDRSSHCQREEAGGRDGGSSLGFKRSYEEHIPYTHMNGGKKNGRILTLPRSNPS

[6] = biological target: Tyrosine-protein kinase Lyn (Homo sapiens, UniProt P07948); test: Inhibition of LYN (unknown origin) at 30 uM by microfluidic mobility shift assay relative to control; outline: as §1
Tyrosine-protein kinase Lyn, sequence (P07948 2-512 limits assumed): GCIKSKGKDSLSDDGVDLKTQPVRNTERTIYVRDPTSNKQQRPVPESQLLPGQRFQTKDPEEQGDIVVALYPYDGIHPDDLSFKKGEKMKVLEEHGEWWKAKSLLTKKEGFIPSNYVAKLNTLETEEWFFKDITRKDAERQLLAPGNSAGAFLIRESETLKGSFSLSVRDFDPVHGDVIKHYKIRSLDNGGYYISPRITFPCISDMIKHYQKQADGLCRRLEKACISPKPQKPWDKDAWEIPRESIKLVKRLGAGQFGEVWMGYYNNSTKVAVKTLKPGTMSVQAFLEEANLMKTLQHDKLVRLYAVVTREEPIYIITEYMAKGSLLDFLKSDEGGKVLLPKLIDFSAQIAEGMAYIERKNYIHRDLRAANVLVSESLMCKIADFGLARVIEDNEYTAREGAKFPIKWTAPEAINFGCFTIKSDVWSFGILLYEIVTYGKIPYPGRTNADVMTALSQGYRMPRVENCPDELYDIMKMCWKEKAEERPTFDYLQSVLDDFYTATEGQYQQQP

[7] = biological target: Tyrosine-protein kinase Fyn (Homo sapiens, UniProt P06241); test: Inhibition of FYN (unknown origin) at 30 uM by microfluidic mobility shift assay relative to control; outline: as §1
Tyrosine-protein kinase Fyn, sequence (P06241 2-537 limits assumed): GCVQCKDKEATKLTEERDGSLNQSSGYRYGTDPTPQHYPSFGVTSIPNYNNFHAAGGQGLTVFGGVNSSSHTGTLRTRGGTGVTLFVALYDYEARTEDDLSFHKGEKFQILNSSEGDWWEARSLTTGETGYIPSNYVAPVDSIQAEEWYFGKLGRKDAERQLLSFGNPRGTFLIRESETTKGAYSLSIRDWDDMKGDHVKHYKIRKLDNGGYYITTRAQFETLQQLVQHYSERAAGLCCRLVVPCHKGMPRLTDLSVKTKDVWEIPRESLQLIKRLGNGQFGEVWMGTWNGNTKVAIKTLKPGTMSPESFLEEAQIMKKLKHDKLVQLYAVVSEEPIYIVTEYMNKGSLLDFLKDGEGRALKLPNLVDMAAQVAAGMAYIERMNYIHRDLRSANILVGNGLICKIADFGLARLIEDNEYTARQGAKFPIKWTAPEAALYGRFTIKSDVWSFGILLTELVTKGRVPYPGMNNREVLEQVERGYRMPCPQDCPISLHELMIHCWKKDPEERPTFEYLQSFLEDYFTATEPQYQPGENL

Tyrosine-protein kinase Lck, sequence (P06239 2-509 limits assumed): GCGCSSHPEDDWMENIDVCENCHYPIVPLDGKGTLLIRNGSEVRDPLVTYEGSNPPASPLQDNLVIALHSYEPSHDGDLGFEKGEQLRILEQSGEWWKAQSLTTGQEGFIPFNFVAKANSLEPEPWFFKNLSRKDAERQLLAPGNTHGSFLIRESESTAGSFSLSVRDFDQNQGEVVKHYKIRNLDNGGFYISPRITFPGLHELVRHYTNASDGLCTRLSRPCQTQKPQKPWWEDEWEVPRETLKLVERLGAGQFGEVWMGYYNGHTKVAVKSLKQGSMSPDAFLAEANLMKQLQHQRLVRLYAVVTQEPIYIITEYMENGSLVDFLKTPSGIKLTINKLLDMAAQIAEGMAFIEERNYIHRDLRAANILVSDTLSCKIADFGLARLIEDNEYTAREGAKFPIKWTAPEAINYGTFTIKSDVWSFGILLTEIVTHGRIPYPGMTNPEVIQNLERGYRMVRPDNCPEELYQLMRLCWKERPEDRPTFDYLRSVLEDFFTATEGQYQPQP

How did the inhibition [1] turn out when `O=S(=O)(NCCNC/C=C/c1ccc(Br)cc1)c1cccc2cnccc12` was run?
The inhibition was 22%.

What about the inhibition [2] of the same molecule?
Its inhibition is 4%.

What about the inhibition [3] of the same molecule?
Its inhibition is 100%.

What about the inhibition [4] of the same molecule?
The inhibition was 64%.

And the inhibition [5]?
The inhibition was 29%.

What about the inhibition [6] of the same molecule?
The inhibition was 50%.

What about the inhibition [7] of the same molecule?
The inhibition was 14%.

Source: ChEMBL document CHEMBL2417369, “Synthesis and evaluation of heteroaryl substituted diazaspirocycles as scaffolds to probe the ATP-binding site of protein kinases” (Bioorg Med Chem, 2013)
